≈ marks a conversion by molar mass, not a printed value.
Columns and labels:
Escherichia coli [1] = assay: Antibacterial activity against fluoroquinolone resistant Escherichia coli SKM18 by CLSI M100-S17 protocol based method; type: functional
Escherichia coli [2] = assay: Antibacterial activity against wild type Escherichia coli ATCC 25922 by CLSI M100-S17 protocol based method; type: functional
Escherichia coli [3] = assay: Antibacterial activity against quinolone resistance Escherichia coli isolate ELZ4251 harboring gyrA/parC mutant by CLSI M100-S17 protocol based method; type: functional
Acinetobacter baumannii [4] = assay: Antibacterial activity against wild type Acinetobacter baumannii ATCC BAA-747 by CLSI M100-S17 protocol based method; type: functional
Acinetobacter baumannii [5] = assay: Antibacterial activity against fluoroquinolone resistant Acinetobacter baumannii isolate MMX2240 by CLSI M100-S17 protocol based method; type: functional
Klebsiella pneumoniae = assay: Antibacterial activity against wild type Klebsiella pneumoniae ATCC 35657 by CLSI M100-S17 protocol based method; type: functional
Escherichia coli [6] = assay: Antibacterial activity against wild type Escherichia coli ATCC 25922 in presence of HSA by CLSI M100-S17 protocol based method; type: functional
Mus musculus [7] = assay: Terminal half life in CD1 mouse plasma at 10 mg/kg, iv by LC-MS/MS analysis; type: ADME, organism-based; conditions: in vivo
Mus musculus [8] = assay: AUC (0 to 24 hrs) in CD1 mouse plasma at 10 mg/kg, iv by LC-MS/MS analysis; type: ADME, organism-based; design: time < 24 hr, dose 10 mg/kg, route intravenous; conditions: in vivo
In short: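 CD-1 mice given a single 10 mg/kg iv dose (n = 3), in either 10% DMSO plus 1% Tween 80 in pH 8.0 phosphate buffer or 20% (2-hydroxypropyl)-β-cyclodextrin in pH 4.0 citrate buffer; plasma exposure measured.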

Mus musculus [9] = assay: Volume of distribution at steady state in CD1 mouse plasma at 10 mg/kg, iv by LC-MS/MS analysis; type: ADME, organism-based; conditions: in vivo
[10] = Oral bioavailability in CD1 mouse plasma by LC-MS/MS analysis; type: ADME, organism-based
[11] = Fraction unbound in mouse plasma at 1 uM by equilibrium dialysis method; type: ADME, cell-free
Escherichia coli [12] = assay: Antibacterial activity against quinolone resistant Escherichia coli by broth microdilution method; type: functional; conditions: Escherichia coli
In short: (§1)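 MICs were determined by CLSI broth methods, except that organisms were grown in brain–heart–infusion medium. The panel comprised wild-type and resistant E. coli and A. baumannii strains, including 12 strains whose details are given by reference.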

Escherichia coli [13] = assay: Antibacterial activity against wild type Escherichia coli by broth microdilution method; type: functional; in short: as §1
Escherichia coli [14] = assay: Antibacterial activity against beta-lactam resistant Escherichia coli by broth microdilution method; type: functional; conditions: Escherichia coli; in short: as §1
Escherichia coli [15] = assay: Antibacterial activity against aminoglycoside resistant Escherichia coli by broth microdilution method; type: functional; conditions: Escherichia coli; in short: as §1
Escherichia coli [16] = assay: Antibacterial activity against multidrug resistant Escherichia coli by broth microdilution method; type: functional; conditions: Escherichia coli; in short: as §1
Acinetobacter baumannii [17] = assay: Antibacterial activity against wild type Acinetobacter baumannii by broth microdilution method; type: functional; in short: as §1
Acinetobacter baumannii [18] = assay: Antibacterial activity against aminoglycoside resistant Acinetobacter baumannii by broth microdilution method; type: functional; conditions: Acinetobacter baumannii; in short: as §1
Acinetobacter baumannii [19] = assay: Antibacterial activity against quinolone resistant Acinetobacter baumannii by broth microdilution method; type: functional; conditions: Acinetobacter baumannii; in short: as §1
Acinetobacter baumannii [20] = assay: Antibacterial activity against beta-lactam resistant Acinetobacter baumannii by broth microdilution method; type: functional; conditions: Acinetobacter baumannii; in short: as §1
Acinetobacter baumannii [21] = assay: Antibacterial activity against carbapenem resistant Acinetobacter baumannii by broth microdilution method; type: functional; conditions: Acinetobacter baumannii; in short: as §1
Acinetobacter baumannii [22] = assay: Antibacterial activity against multidrug resistant Acinetobacter baumannii by broth microdilution method; type: functional; conditions: Acinetobacter baumannii; in short: as §1
[23] = Inhibition of His tagged Escherichia coli ATCC 25922 DNA gyrase A expressed in Escherichia coli BL21 (DE3) pLysS cells assessed as reduction in enzyme-mediated supercoiling of relaxed plasmid DNA pNO1 after 30 mins in presence of biotinylated TFO1 by fluorescence assay
[24] = Inhibition of Escherichia coli DNA topoisomerase 4 assessed as reduction in decatenation activity using kinetoplast concatenated DNA as substrate after 30 mins by picogreen dye based fluorescence assay
Escherichia coli [25] = assay: Selectivity ratio of MIC for wild type Escherichia coli ATCC 25922 in presence of HSA to MIC for wild type Escherichia coli ATCC 25922; type: functional

## Cn1c(CN2CCCC2)cc2cc3c(cc21)CCCc1c-3[nH]c(=O)c(C(=O)O)c1O
Escherichia coli [1]
  MIC: 0.78 µg/mL (≈ 1.91 µM)
Escherichia coli [2]
  MIC: 0.78 µg/mL (≈ 1.91 µM)
Escherichia coli [3]
  MIC: 1.6 µg/mL (≈ 3.93 µM)
Acinetobacter baumannii [4]
  MIC: 0.78 µg/mL (≈ 1.91 µM)
Acinetobacter baumannii [5]
  MIC: 1.6 µg/mL (≈ 3.93 µM)
Klebsiella pneumoniae
  MIC: 0.78 µg/mL (≈ 1.91 µM)
Escherichia coli [6]
  MIC: 6.3 µg/mL
Mus musculus [7]
  beta t1/2: 2.8 h
Mus musculus [8]
  AUC: 4050 ng·h/mL
Mus musculus [9]
  Vdss: 8.1 L/kg
[10]
  bioavailability: 33%
[11]
  Fu: 0.11
Escherichia coli [12]
  MIC90: 0.5 µg/mL (≈ 1.23 µM)
Escherichia coli [12]; read-out: MIC
  MIC: 0.12 to 0.5 µg/mL (≈ 0.295 to 1.23 µM)
Escherichia coli [13]
  MIC90: 0.5 µg/mL (≈ 1.23 µM)
Escherichia coli [14]
  MIC90: 0.5 µg/mL (≈ 1.23 µM)
Escherichia coli [14]; read-out: MIC
  MIC: 0.12 to 0.5 µg/mL (≈ 0.295 to 1.23 µM)
Escherichia coli [15]
  MIC90: 0.5 µg/mL (≈ 1.23 µM)
Escherichia coli [15]; read-out: MIC
  MIC: 0.12 to 0.5 µg/mL (≈ 0.295 to 1.23 µM)
Escherichia coli [16]
  MIC90: 0.5 µg/mL (≈ 1.23 µM)
Escherichia coli [16]; read-out: MIC
  MIC: 0.12 to 0.5 µg/mL (≈ 0.295 to 1.23 µM)
Acinetobacter baumannii [17]
  MIC50: 2 µg/mL (≈ 4.91 µM)
  MIC90: 16 µg/mL (≈ 39.3 µM)
Acinetobacter baumannii [18]
  MIC50: 2 µg/mL (≈ 4.91 µM)
  MIC90: 16 µg/mL (≈ 39.3 µM)
Acinetobacter baumannii [18]; read-out: MIC
  MIC: 0.12 to 16 µg/mL (≈ 0.295 to 39.3 µM)
Acinetobacter baumannii [19]
  MIC50: 2 µg/mL (≈ 4.91 µM)
  MIC90: 16 µg/mL (≈ 39.3 µM)
Acinetobacter baumannii [19]; read-out: MIC
  MIC: 0.12 to 16 µg/mL (≈ 0.295 to 39.3 µM)
Acinetobacter baumannii [20]
  MIC50: 2 µg/mL (≈ 4.91 µM)
  MIC90: 16 µg/mL (≈ 39.3 µM)
Acinetobacter baumannii [20]; read-out: MIC
  MIC: 0.12 to 16 µg/mL (≈ 0.295 to 39.3 µM)
Acinetobacter baumannii [21]
  MIC50: 2 µg/mL (≈ 4.91 µM)
  MIC90: 16 µg/mL (≈ 39.3 µM)
Acinetobacter baumannii [21]; read-out: MIC
  MIC: 0.12 to 16 µg/mL (≈ 0.295 to 39.3 µM)
Acinetobacter baumannii [22]
  MIC50: 2 µg/mL (≈ 4.91 µM)
  MIC90: 16 µg/mL (≈ 39.3 µM)
Acinetobacter baumannii [22]; read-out: MIC
  MIC: 0.12 to 16 µg/mL (≈ 0.295 to 39.3 µM)

## CNCc1cc2c3c(ccc2n1C)-c1[nH]c(=O)c(C(=O)O)c(O)c1CCC3
Escherichia coli [1]
  MIC: 6.3 µg/mL (≈ 17.1 µM)
Escherichia coli [2]
  MIC: > 12.5 µg/mL
[23]
  IC50: 1000 nM
[24]
  IC50: 27900 nM

## CNCc1cc2cc3c(cc2n1C)CCCc1c-3[nH]c(=O)c(C(=O)O)c1O
Escherichia coli [1]
  MIC: 0.39 µg/mL (≈ 1.06 µM)
Escherichia coli [2]
  MIC: 0.39 µg/mL (≈ 1.06 µM)
Escherichia coli [3]
  MIC: 0.8 µg/mL (≈ 2.18 µM)
Acinetobacter baumannii [4]
  MIC: 1.6 µg/mL (≈ 4.35 µM)
Acinetobacter baumannii [5]
  MIC: 1.6 µg/mL (≈ 4.35 µM)
Klebsiella pneumoniae
  MIC: 0.39 µg/mL (≈ 1.06 µM)
Escherichia coli [6]
  MIC: 3.1 µg/mL
[23]
  IC50: 100 nM
[24]
  IC50: 3700 nM
Escherichia coli [25]
  Ratio: 4 - 16

From ChEMBL document CHEMBL4190388, “Discovery and Optimization of Indolyl-Containing 4-Hydroxy-2-Pyridone Type II DNA Topoisomerase Inhibitors Active against Multidrug Resistant Gram-negative Bacteria” (J Med Chem, 2018)
